Compound activity as filed in PubChem BioAssay.
Rows were chosen to be rich in hits. Some 3.3% of all compounds tested hit in one or more screens of this group.
HTRA1 inh – HTRA1 serine protease inhibitors, primary screen, biochemical, fluorescence polarization, HTS; Q92743; recombinant HTRA1, FP-rhodamine activity-based probe; inhibition, % at 5.96 µM; hit rate 0.5% among 340,000; AID 504803, 2011; in the data active means inhibition above about 36%
rCAG binder – binders of r(CAG) RNA repeats, primary screen, biochemical, fluorescence; hit rate 1.3% among 370,000; inhibition, % at 3 µM; r(CAG) RNA repeat, TO-PRO-1 dye displacement fluorescence;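 active means inhibition above the plate cutoff, the mean of all test compounds on that plate plus 3 SD, cut at about 35% in these data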;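 further: higher means more dye released from RNA so lower well fluorescence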
mABHD4 FP – ABHD4 inhibitors, primary screen, biochemical, fluorescence polarization, mouse; inhibition, % at 8.92 µM; purified mABHD4, FP-Rh probe fluorescence polarization; hit rate 0.54% among 370,000; AID 720543, 2013;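 active means inhibition exceeding the mean over every tested compound plus 3 SD, cut at about 30% in these data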
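Assay system: wild-type mouse ABHD4 protein; compound: single nominal dose of 8.92 µM, 0.89% DMSO final; schedule: 45 min + 60 min at 25 °C; measured by: FP readout, ex 525 nm / em 598 nm; evaluation: % inhibition of FP-Rh probe binding versus controls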
PRMT1 FP inh – PRMT1 methyltransferase inhibitors, primary screen, biochemical, fluorescence polarization; Protein arginine N-methyltransferase 1 (Homo sapiens), Q99873; recombinant PRMT1, activity-based probe fluorescence polarization; inhibition, % at 2.79 µM; hit rate 1.3% among 370,000;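 active means inhibition above about 21% made by adding two undisclosed values, limit read from the data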
Target sequence (Q99873 whole entry, looked up): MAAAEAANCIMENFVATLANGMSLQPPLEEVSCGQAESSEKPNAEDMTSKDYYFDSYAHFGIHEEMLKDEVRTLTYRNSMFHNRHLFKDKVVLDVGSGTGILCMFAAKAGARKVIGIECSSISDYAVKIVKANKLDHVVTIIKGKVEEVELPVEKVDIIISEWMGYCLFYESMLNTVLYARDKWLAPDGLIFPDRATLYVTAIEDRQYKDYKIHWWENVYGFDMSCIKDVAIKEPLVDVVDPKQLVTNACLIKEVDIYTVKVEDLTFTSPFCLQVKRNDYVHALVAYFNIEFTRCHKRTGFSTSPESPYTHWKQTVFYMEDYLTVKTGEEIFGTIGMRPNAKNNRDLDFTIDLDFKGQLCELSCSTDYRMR
SIAE inh – human SIAE inhibitors, primary screen, biochemical, fluorescence polarization, FP-Rh probe, 1536-well HTS. Sialate O-acetylesterase (Homo sapiens), Q9HAT2. SIAE FP-Rh probe binding. inhibition, % at 9.66 µM. hit rate 0.69% among 370,000;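 active means inhibition above a cutoff: mean of compounds within the control limits plus 3 SD of those, cut at about 17% in these data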
Hits are given with their value; 0 = inactive; - = no result shown.

SMILES | HTRA1 inh | rCAG binder | mABHD4 FP | PRMT1 FP inh | SIAE inh
O=S(=O)(O)c1cc(O)c2ccc(Nc3ccccc3)cc2c1 | 0 | 65 | 63 | 28 | 0
Cc1ccc2nc(-c3ccc(F)cc3)c(Cc3ccsc3)n2c1 | - | 0 | 0 | 0 | 0
CCCCn1c(Nc2ccccc2)nc2ccccc21 | 0 | 0 | 0 | 0 | 0
CCNC(=O)NC(=O)C(C)Sc1ccc2c(c1)OCCO2 (stereo unspecified) | 0 | 0 | 0 | 0 | 0
CCN1CCN(C(=O)/C=C/c2ccc(C)o2)CC1 | 0 | 0 | 0 | 0 | 0
O=C(COc1ccc2c(-c3ccccc3)cc(=O)oc2c1)N[C@H](Cc1c[nH]c2ccccc12)C(=O)O | 0 | 40.3 | 0 | 0 | 0
Cc1ccc2[nH]c3c(c2c1)CN(C(=O)CN1CCN(C(=O)c2ccco2)CC1)CC3 | - | 0 | 0 | 21 | 0
Cc1ccc(C(=O)Nn2c(N)c(S(=O)(=O)c3ccc(C)cc3)c3nc4ccccc4nc32)cc1 | 0 | 0 | 0 | 0 | 0
O=C(NCCc1ccccc1)C(c1cccs1)N(C(=O)c1csnn1)C1CC1 (stereo unspecified) | 0 | 0 | 0 | 0 | 18
COc1cc2c(cc1NC(=O)CSc1nnc(-c3cccnc3)n1-c1ccc(Br)cc1)oc1ccccc12 | - | 0 | 0 | 0 | 0
O=C(N/C(=C/c1ccco1)C(=O)N1CCOCC1)c1ccccc1Br | 0 | 0 | 0 | 0 | 0
CCOC(=O)N1CCN(C(=O)C[C@@H]2C(=O)N(Cc3ccc(OC)cc3)/C3=C/CCCCC[C@@]32C(=O)OCC)CC1 | - | 0 | 0 | 0 | 0
C=CCn1c(SCC(=O)Nc2ccccc2OC)nc(O)c(CC)c1=O | 0 | 0 | 0 | 0 | 0
Oc1oc(-c2ccccc2)nc1/C=N/c1ccccn1 | 0 | 0 | 0 | 0 | 0
CC(=O)N1CCN(c2ccc(N3CCN(C(C)=O)[C@@H](C)C3)c(C)c2)[C@H](C)C1 | - | 0 | 0 | 0 | 0
CC(=O)n1nc(-c2ccncc2)nc1SCC(=O)Nc1cccc(Cl)c1 | 0 | 0 | 0 | 0 | 0
COc1ccc2[nH]c3c(N4CCc5ccccc5C4)ncnc3c2c1 | 0 | 0 | 36 | 0 | 0
CC(C)(C)OC(=O)/C=C/[C@H](CCCCl)Sc1ccc(C(C)(C)C)cc1 | - | 0 | 0 | 0 | 0
O=C(Oc1ccccc1)c1ccc(NC(=O)c2ccco2)cc1 | 0 | 0 | 0 | 24 | 0
Cc1ccc[n+](C2C(c3ccc([N+](=O)[O-])cc3)C(C#N)=C([S-])NC2(O)C2CC2)c1 (stereo unspecified) | 0 | 0 | 0 | 23 | 0
O=C(CC1CCCC1)N[C@@H](Cc1cccnc1)C(=O)N1CCC[C@H]1C(=O)NC1CCCC1 | - | 0 | 0 | 0 | 0
CCCc1[nH]n(-c2ccc([N+](=O)[O-])cc2)c(=O)c1C=NCCCn1ccnc1 | 0 | 0 | 0 | 0 | 0
COC(=O)C1=C(C)N(Cc2cccc(C(F)(F)F)c2)C(=NCc2ccc(OC)cc2)NC1c1ccccc1C(F)(F)F (stereo unspecified) | - | 0 | 0 | 0 | 0
CCOC(=O)C1=C(C)N(c2ccccc2)C(=O)/C1=C\c1ccc(O)c(OC)c1 | 0 | 0 | 0 | 42 | 0
COC(=O)c1ccc(-c2ccco2)n1Cc1cccc(C)c1 | 0 | 0 | 0 | 0 | 0
SMILES | HTRA1 inh | rCAG binder | mABHD4 FP | PRMT1 FP inh | SIAE inh
COC(=O)C1CN(Cc2ccc(F)cc2)CCS(=O)(=O)N1Cc1ccc(C(F)(F)F)cc1 (stereo unspecified) | - | 0 | 0 | 0 | 0
O=S(=O)(NCc1cn(Cc2ccccc2)nn1)c1ccccc1Br | - | 0 | 0 | 0 | 0
COc1ccc(N(C)S(=O)(=O)c2ccc3c(c2)CCN3C(=O)C2CC2)c(OC)c1 | 0 | 0 | 0 | 0 | 0
CSc1nsc(SCC(=O)Nc2c(C)n(C)n(-c3ccccc3)c2=O)n1 | 0 | 0 | 0 | 22 | 0
O=C(NCCN1CCC(Cc2ccccc2)CC1)C1CCCN(S(=O)(=O)c2cccs2)C1 (stereo unspecified) | - | 0 | 0 | 0 | 0
CC(=O)NC(=S)Nc1cccc(S(=O)(=O)NC2=NCCC2)c1 | 0 | 0 | 0 | 0 | 0
N#CC1=C(N)SC(N)=C(C#N)C1c1ccnc2ccccc12 | 0 | 0 | 0 | 42.6 | 0
Oc1oc(-c2ccco2)nc1C=Nc1cccc(Cl)c1 | 0 | 0 | 0 | 0 | 0
CC(=O)NC(=S)Nc1ccc(NC(=S)NC(=O)c2cccs2)cc1 | 0 | 0 | 0 | 0 | 0
O=C(Nc1ccccc1C(=O)O)c1cc(S(=O)(=O)N2CCCCCC2)ccc1Cl | 0 | 58 | 0 | 0 | 0
CCOc1ccc2c(O)csc2c1 | 0 | 0 | 0 | 41 | 0
O=c1c2c3nc4ccccc4nc3n(Cc3ccccc3)c2ncn1Cc1ccco1 | 0 | 37 | 0 | 38 | 0
CC1=CC(=O)N(c2cccc3c(N4C(=O)C=C(C)C4=O)cccc23)C1=O | 0 | 36.0 | 0 | 0 | 0
O=C(/C=C/c1ccco1)NC(=S)Nc1ccc(C(=O)O)cc1 | 0 | 0 | 0 | 24 | 0
O=C(CSc1nnc(-c2ccncc2)n1-c1ccc(Cl)cc1)c1ccc(Cl)c(Cl)c1 | - | 0 | 0 | 0 | 0
CCOc1cc(C(=O)N2CCN=C2SC)cc(OCC)c1OCC | 0 | 0 | 0 | 24 | 0
COC(=O)[C@@]12CCCCC3=C1N(CCC3)C(=O)[C@H]2CC(=O)N1CCC(c2ccccc2)CC1 | - | 0 | 0 | 0 | 0
O=C(CCN1CCOCC1)c1ccc2c(c1)OCCO2 | 0 | 0 | 0 | 24 | 0
COc1ccc(CNS(=O)(=O)/C=C/c2ccc(F)cc2CNC(=O)OC(C)(C)C)cc1 | - | 0 | 0 | 0 | 0
COc1ccc(NC(=S)NNc2ccc(C(=O)O)cc2)cc1 | 0 | 0 | 0 | 21 | 0
C/C=C/C=C\C(=O)Nc1cccc(C2=NOC3(C2)C[C@@H](C(N)=O)N(C(=O)c2cc([N+](=O)[O-])cc([N+](=O)[O-])c2C)C3)c1 (stereo partly specified) | 0 | 0 | 0 | 24.5 | 0
Cc1ccc2c(c1)c1nnc(SCC(=O)N3CCN(c4ccc(F)cc4)CC3)nc1n2CC(=O)O | 0 | 0 | 0 | 22 | 0
CCOn1c(=O)c(-c2cccc3ccccc23)[n+]([O-])c2ccccc21 | 0 | 0 | 0 | 0 | 0
Nc1cc(=O)[nH]c(SCC(=O)Nc2cc(S(=O)(=O)N3CCCCCC3)ccc2Cl)n1 | 0 | 0 | 0 | 23 | 0
O=C(CSc1nc2ccccc2c(=O)n1CCCO)NCc1ccccc1 | 0 | 0 | 0 | 0 | 0
CCCCCCc1c(C)c2ccc(OCC(=O)N3CCC[C@H]3C(=O)O)c(C)c2oc1=O | 0 | 41 | 0 | 0 | 0
CCOC(=O)C1=C(CSc2nc3c(cc2C#N)CN(C)CC3)OC(N)=C(C#N)C1c1ccc(F)cc1 (stereo unspecified) | 0 | 50.4 | 0 | 0 | 0
Cc1ccc(S(=O)(=O)n2ccc3c(OCCOCCSCC(NC(=O)OC(C)(C)C)C(=O)O)cccc32)cc1 (stereo unspecified) | 0 | 47.7 | 0 | 0 | 0
